Results as given in ChEMBL document CHEMBL1944609, “Niphatenones, glycerol ethers from the sponge Niphates digitalis block androgen receptor transcriptional activity in prostate cancer cells: structure elucidation, synthesis, and biological activity” (J Med Chem, 2012).
Activity calls are given as the source filed them. The calls are words filed in the database; no cut-off is given here.

Assays:
[1] = molecular target: T1, Androgen receptor (Homo sapiens) (UniProt P10275); test: Antagonist activity at androgen receptor in human LNCAP cells transfected with p6.1-luciferase assessed as inhibition of R1881-induced transcriptional activity at 7 uM pretreated 1 hr prior to R1881 addition measured after 48 hrs by luciferase reporter gene assay; format: functional, cell-based
T1 sequence (whole entry): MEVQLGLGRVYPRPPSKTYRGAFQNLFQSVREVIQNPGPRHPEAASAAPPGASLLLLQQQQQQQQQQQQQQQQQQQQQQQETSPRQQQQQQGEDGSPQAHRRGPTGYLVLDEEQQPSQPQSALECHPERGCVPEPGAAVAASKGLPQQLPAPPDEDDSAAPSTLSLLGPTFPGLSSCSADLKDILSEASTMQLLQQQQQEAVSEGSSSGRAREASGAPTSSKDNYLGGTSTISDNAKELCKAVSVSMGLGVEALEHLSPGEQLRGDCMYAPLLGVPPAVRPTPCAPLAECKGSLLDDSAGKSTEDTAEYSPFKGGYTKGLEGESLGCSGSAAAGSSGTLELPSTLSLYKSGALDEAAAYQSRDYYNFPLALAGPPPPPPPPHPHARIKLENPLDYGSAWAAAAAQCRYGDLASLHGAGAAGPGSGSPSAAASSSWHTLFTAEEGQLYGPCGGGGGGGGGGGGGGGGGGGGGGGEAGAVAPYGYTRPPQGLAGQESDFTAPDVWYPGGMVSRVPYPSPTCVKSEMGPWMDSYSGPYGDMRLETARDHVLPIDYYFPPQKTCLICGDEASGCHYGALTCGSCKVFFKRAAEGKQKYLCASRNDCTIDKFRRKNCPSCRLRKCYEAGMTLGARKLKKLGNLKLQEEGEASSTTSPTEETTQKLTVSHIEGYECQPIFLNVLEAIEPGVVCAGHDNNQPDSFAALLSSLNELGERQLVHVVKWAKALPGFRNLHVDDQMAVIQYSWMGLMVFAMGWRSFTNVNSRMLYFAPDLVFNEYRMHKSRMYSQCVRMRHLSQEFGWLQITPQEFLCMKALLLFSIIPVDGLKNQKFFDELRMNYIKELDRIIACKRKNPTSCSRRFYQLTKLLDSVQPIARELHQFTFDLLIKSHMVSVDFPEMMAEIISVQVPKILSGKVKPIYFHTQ
Procedure, shortened: (§1)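 LNCaP cells were transfected using lipofectin in serum-free, phenol red-free medium with PSA (6.1 kb) luciferase (0.5 μg/well) plus empty vector (1 μg/well) for 24 h. Cells were then given a 1 h compound pretreatment before R1881 was added. After 48 h, luciferase was read and normalized to Bradford protein, expressed as % of the R1881 + DMSO vehicle maximum. Data are mean ± SD of three experiments, each in triplicate.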

[2] = molecular target: T1, Androgen receptor (Homo sapiens); test: Antagonist activity at androgen receptor in human LNCAP cells transfected with p6.1-luciferase assessed as inhibition of R1881-induced transcriptional activity at 3.5 uM pretreated 1 hr prior to R1881 addition measured after 48 hrs by luciferase reporter gene assay; format: functional, cell-based; procedure, shortened: as §1
PC-3 = test: Antiproliferative activity against androgen receptor deficient human PC3 cells at 14 uM after 24 hrs by BrdU incorporation assay; format: functional, cell-based
Procedure, shortened: (§2)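 PC3 cells were seeded for 24 h in phenol red DMEM with 5% FBS and penicillin/streptomycin, then pretreated for 1 h and cultured 24 h. BrdU was added for 2 h, then cells were fixed and incubated with anti-BrdU-POD for 1.5 h; absorbance was read at 570 nm. Data are mean ± SD of three experiments, 6 technical replicates each, analyzed by Student's t test.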

LNCaP = test: Antiproliferative activity against R1881-stimulated human LNCAP cells expressing androgen receptor at 14 uM treated 1 hr before R1881 addition measured after 72 hrs by BrdU incorporation assay; format: functional, cell-based
Procedure, shortened: as §2, with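 “LNCaP” for “PC3”, “red-free RPMI 1640” for “red DMEM”, “0.5%” for “5%”, “before 0.1 nM R1881. After 72 h,” for “and cultured 24 h.”, “test versus R1881.” for “test.”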

[3] = molecular target: T1, Androgen receptor (Homo sapiens); test: Binding affinity to AF1 region of N-terminus domain androgen receptor at 20 uM after 50 mins by coomassine blue staining based SDS-PAGE analysis
Procedure, shortened: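 Recombinant AR AF1 (purified by Ni2+-agarose, then size exclusion) at 10 μM was incubated on ice for 50 min with 20 μM alkyne probe in DMSO, or DMSO alone. The reaction was then diluted in half and click-labeled with 10 μM fluorescein azide, 0.1 mM ascorbate and 0.1 mM Cu(II)-TBTA for 30–40 min at RT. Labeling of the AF1 band was read as fluorescence on SDS-PAGE.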

Structure (SMILES) | inhibition [1] | also measured
CCCCCCCCCCCCC(=O)/C=C/CCCOC[C@@H](O)COCCOCCOCCO | Active | –
CCCCCCCCCCCCCCCCCC(=O)/C=C/CCCOC[C@H](O)CO | – | inhibition [2]: Active
CCCCCCCCCCCCC(=O)/C=C/CCCOC[C@H](O)CO | Active | Activity (PC-3): inactive; Activity (LNCaP): Active
CCCCCCCCCCCCC(=O)/C=C/CCCOC[C@H]1CO1 | Active | –
CC(=O)/C=C/CCCOC[C@H](O)CO | inactive | –
CCCCCCCCCCCCC(=O)/C=C/CCCCC[C@H](O)CO | Active | –
CCCCCCCCCCCCC(=O)CCCCCOC[C@H](O)CO | Active | –
CCCCCCCCCCCCC(=O)/C=C/CCCOC[C@@H](O)CO | 50% | Activity (PC-3): inactive; Activity (LNCaP): Active
C#CCOC[C@@H](O)COCCC/C=C/C(=O)CCCCCCCCCCCC | Active | Activity [3]: Active
CCCCCCCCCCC/C=C/C(=O)CCCCOC[C@@H](O)CO | inactive | –
CCCCCCCCCCCCC(=O)/C=C/CCCOC[C@@H]1COC(C)(C)O1 | Active | –
CCCCCCCCCCCCC(=O)/C=C/CCCOC[C@@H](O)CCl | Active | –
CCCCCCCCCCC/C=C/C(=O)CCCCOC[C@H](O)CO | Active | –
